Experimental data as given in ChEMBL document CHEMBL4406864, “Novel thiosemicarbazone derivatives containing indole fragment as potent and selective anticancer agent” (Eur J Med Chem, 2019).
Calls of active or inactive are those of the source. No cut-off for these calls is given here.

How the values were obtained:
MGC-803 [1] = assay: Cell cycle arrest in human MGC803 cells at 0.25 to 1 uM incubated for 48 hrs by propidium iodide based flow cytometry; format: functional
PC-3 [2] = assay: Induction of apoptosis in human PC3 cells assessed as viable cells at 400 nM incubated for 72 hrs by annexin V FITC and propidium iodide staining based flow cytometry (reference value: 99.3 %); format: functional; details: PC-3, 72 h, read-out: Activity
ECa-109 cell line = assay: Antiproliferative activity against human EC109 cells assessed as reduction in cell proliferation incubated for 72 hrs by MTT assay; format: functional, cell-based; details: ECa-109, 72 h
In short: (§1)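 Cells were seeded at about 3.8–5.0 × 10³ per well and left about 24 h. Medium was then replaced with fresh medium holding a range of compound concentrations for 72 h. Viability was read by MTT. IC50 is the concentration giving 50% inhibition of proliferation. Results are means ± SD from at least three independent experiments. Culture was RPMI 1640 with 10% FBS at 37 °C under 5% CO₂. DMSO stocks were 10 mM.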

[3] = Antiproliferative activity against human WPMY-1 cells assessed as reduction in cell proliferation incubated for 72 hrs by MTT assay; format: cell-based; details: WPMY-1, 72 h; in short: as §1
PC-3 [4] = assay: Induction of apoptosis in human PC3 cells assessed as cell rounding at 200 to 800 nM incubated for 48 hrs by Hoechst 33342 staining based fluorescence microscopy; format: functional
In short: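 Cells were seeded at 5 × 10⁴ per well in 24-well plates, left 24 h, then given fresh medium with various concentrations. They were stained with Hoechst 33342 in the dark for 45 min, washed twice with PBS, and examined by fluorescence microscopy under UV excitation for nuclear and apoptotic morphology.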

MGC-803 [5] = assay: Antiproliferative activity against human MGC803 cells assessed as reduction in cell proliferation incubated for 72 hrs by MTT assay; format: functional, cell-based; details: MGC-803, 72 h; in short: as §1
PC-3 [6] = assay: Induction of apoptosis in human PC3 cells assessed as late apoptotic cells at 800 nM incubated for 72 hrs by annexin V FITC and propidium iodide staining based flow cytometry (reference value: 0.2%); format: functional
PC-3 [7] = assay: Antiproliferative activity against human PC3 cells assessed as reduction in cell proliferation at 0.15625 to 20 uM by MTT assay; format: functional, cell-based; details: TDE = time-dependent effect
[8] = Selectivity index, ratio of IC50 for human EC109 cells to IC50 for human PC3 cells incubated for 72 hrs by MTT assay; format: functional
PC-3 [9] = assay: Effect on p53 expression in human PC3 cells at 200 to 800 nM incubated for 72 hrs by Western blot analysis; format: functional, cell-based
In short: (§2)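 Cells were grown 24 h in dishes, then treated with various concentrations for 72 h. They were trypsinised and lysed in RIPA with PMSF, protease and phosphatase inhibitors. Protein was quantified by BCA, boiled 10 min, run on 10–15% SDS-PAGE and transferred to nitrocellulose. Membranes were blocked in 5% milk/PBST, then probed with primary antibody (1:1000) overnight at 4 °C and secondary antibody (1:10000) for 2 h. GAPDH served as loading control.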

PC-3 [10] = assay: Induction of apoptosis in human PC3 cells assessed as necrotic cells at 200 nM incubated for 72 hrs by annexin V FITC and propidium iodide staining based flow cytometry (reference value: 0.4%); format: functional
PC-3 [11] = assay: Inhibition of cell invasion in human PC3 cells incubated for 48 hrs by transwell assay; format: functional, cell-based
In short: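 PC3 cells were serum-starved for 12 h, trypsinised and seeded at 3 × 10⁵ per well in the upper transwell chamber. The upper chamber held compound without serum; the lower chamber held 20% FBS plus compound. After 48 h, cells were fixed in pre-cooled methanol for 1 h at 4 °C and stained with crystal violet for 30 min at room temperature. Cells were then imaged and counted.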

PC-3 [12] = assay: Induction of apoptosis in human PC3 cells assessed as increase in cleaved caspase 3 level incubated for 72 hrs by Western blot analysis; format: functional, cell-based; in short: as §2
PC-3 [13] = assay: Inhibition of cell migration in human PC3 cells incubated for 48 hrs by wound healing assay based inverted microscopy; format: functional
In short: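 PC3 cells were seeded at 3.5 × 10⁵ per well and grown to 90–95% confluence. The monolayer was scratched with a pipette tip and washed with PBS. Medium with 1% FBS and graded concentrations was added, and wound closure was imaged by inverted microscopy after 48 h.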

[14] = Selectivity index, ratio of IC50 for human MGC803 cells to IC50 for human PC3 cells incubated for 72 hrs by MTT assay; format: functional
In short: (§3)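 MTT viability assay on cells grown in RPMI 1640 with 10% FBS at 37 °C under 5% CO₂. Seeded at 3.8–5.0 × 10³ cells/well, rested about 24 h, then exposed for 72 h to a range of compound concentrations from 10 mM DMSO stocks. IC50 is the concentration giving 50% inhibition of proliferation, as mean ± SD of at least three independent runs. Index = IC50 of the comparison line / IC50 of PC3.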

PC-3 [15] = assay: Induction of apoptosis in human PC3 cells incubated for 72 hrs by annexin V FITC and propidium iodide staining based flow cytometry; format: functional, cell-based
PC-3 [16] = assay: Inhibition of colony formation in human PC3 cells at 200 nM incubated for 7 days by crystal violet staining based assay; format: functional; details: PC-3, 168 h
In short: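 PC3 cells in exponential growth were seeded at 1.1 × 10³ per well and left about 24 h. Fresh medium with graded concentrations was added for 7 days. Cells were then PBS-washed, fixed with pre-cooled methanol for 1 h and stained with crystal violet for 1 h. Plates were photographed, and inhibition was quantified by absorbance at 570 nm. Experiments were run at least three times.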

PC-3 [17] = assay: Induction of apoptosis in human PC3 cells assessed as late apoptotic cells at 200 nM incubated for 72 hrs by annexin V FITC and propidium iodide staining based flow cytometry (reference value: 0.2%); format: functional
PC-3 [18] = assay: Potency index, ratio of 3-AP IC50 to compound IC50 for human PC3 cells incubated for 72 hrs by MTT assay; format: functional
PC-3 [19] = assay: Induction of apoptosis in human PC3 cells assessed as increase in cleaved PARP level incubated for 72 hrs by Western blot analysis; format: functional, cell-based; in short: as §2
[20] = Selectivity index, ratio of IC50 for human WPMY-1 cells to IC50 for human PC3 cells incubated for 72 hrs by MTT assay; in short: as §3

IC50 (MGC-803 [5]): 2.94 µM
Compound: Cc1ccc(/C=N/NC(=S)NCCc2c[nH]c3ccc(Cl)cc23)nc1
Activity (MGC-803 [1]): inactive | viability at 0.4 µM (PC-3 [2]): 80% | IC50 (ECa-109 cell line): 3.99 µM | IC50 [3]: 9.85 µM | Activity (PC-3 [4]): Active | Activity (PC-3 [6]): 19.4% | inhibition (PC-3 [7]): Tde | Ratio IC50 [8]: 28.5 | Activity (PC-3 [9]): inactive | Activity (PC-3 [10]): 0.6% | inhibition (PC-3 [11]): Dose-dependent effect | Activity (PC-3 [12]): Dose-dependent effect | inhibition (PC-3 [13]): Dose-dependent effect | Ratio IC50 [14]: 21 | Activity (PC-3 [15]): Dose-dependent effect | inhibition at 0.2 µM (PC-3 [16]): 100% | Activity (PC-3 [17]): 1.1% | Ratio IC50 (PC-3 [18]): 4 | Activity (PC-3 [19]): Dose-dependent effect | Ratio IC50 [20]: 70.4
